Reference: paper PMC6997517 (EBioMedicine, 2020)

What was measured:
[1] = system: mice with IMQ-induced psoriasis-like disease; assay: Histology and immunohistochemistry of back skin, psoriasis model; format: in vivo, mouse (C57BL/6); conditions: immunohistochemistry
Summary of the method: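 Back-skin lesions from imiquimod-treated C57BL/6 mice fixed in 4% paraformaldehyde, paraffin-embedded and sectioned at 7 μm. H&E staining used for epidermal/dermal thickness, measured by microscopy. Immunohistochemistry done with HRP/DAB detection using primary antibodies to CD68, CD4 and IL-17.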

[2] = system: CIA mice; assay: Collagen-induced arthritis; format: in vivo, mouse (DBA/1 J); conditions: TIP3 10 nmol/g or MTX 2 mg/kg, i.p. daily from day 22
Summary of the method: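 Male DBA/1J mice (6–7 weeks, 20–23 g) immunised at tail base with 100 μg chicken type II collagen in an equal volume of complete Freund's adjuvant (day 0), boosted day 20. Groups of n = 7. Test compound (2·5 or 10 nmol/g) or methotrexate (2 mg/kg) in saline given i.p. once daily from day 22. Body weight, paw volume and arthritis index tracked. […] (maximum 16), twice weekly.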

[3] = system: RAW264.7 cells; assay: MTT cell viability, RAW264.7 cells; format: cell-based, murine; conditions: ≤50 µM
Summary of the method: (§1)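 MTT colourimetric viability assay. HEK-Blue hTLR4 cells (high-glucose DMEM, 10% FBS, normocin) seeded at 5 × 10^4/well. RAW264.7 cells seeded at 2 × 10^5/well. Both grown overnight before exposure to test compound.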

[4] = system: TLR4; assay: Cytokine ELISA, LPS-stimulated RAW264.7 cells; format: cell-based, murine; conditions: n ≥ 3
Summary of the method: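 Murine macrophages seeded at 2 × 10^5/well (96-well) or 5 × 10^5/well (24-well) and grown overnight, then treated with test compound and LPS. After 24 h treatment, secreted IFN-β was measured by pre-coated mouse IFN-β ELISA. Mouse IL-6 and mouse TNF-α were measured by ELISA kits.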

[5] = system: TLR4; assay: Western blot, LPS-stimulated RAW264.7 cells; format: cell-based, murine; conditions: for expression of MAPKs: Supp Fig. 1c (p-ERK, p-JNK, p-p38)
Summary of the method: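 Total protein extracted with M-PER reagent and quantified by BCA. Membranes incubated with primary antibodies overnight at 4 °C, washed in PBS/0·1% Tween 20, then HRP-conjugated secondary (1:1000) for 2 h. Bands detected by enhanced chemiluminescence, with β-actin as loading reference.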

[6] = system: TLR4 (HEK-Blue™ hTLR4 cells); assay: SEAP activity assay; format: cell-based, human; conditions: LPS-stimulated; absorbance at 620 nm; n ≥ 3
Summary of the method: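 Seeded at 2 × 10^5/well (24-well) and grown overnight, then treated with a range of test-compound concentrations with or without LPS. Supernatants heat-treated at 65 °C for 10 min. SEAP (NF-κB reporter) detected with HEK-Blue detection medium.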

[7] = system: HEK-Blue™ hTLR4 cells; assay: MTT cell viability, HEK-Blue hTLR4 cells; format: cell-based, human; conditions: n ≥ 3
Summary of the method: as §1

[8] = system: multiple TLR signalling pathways; conditions: ref [44]; cited from earlier work

Compound	cell viability [3]	LPS-induced TNF-α secretion [4]	Iκ-Bα degradation [5]	phosphorylation of p65 subunit of NF-κB (p-p65) [5]	expression of MAPKs [5]	also measured
CN(Cc1cnc2nc(N)nc(N)c2n1)c1ccc(C(=O)N[C@@H](CCC(=O)O)C(=O)O)cc1 [MTX, methotrexate, reference compound]	–	–	–	–	–	overexpression of CD4 in skin [1]: just as in the MTX-treated group; overexpression of CD68 in skin [1]: just as in the MTX-treated group; overexpression of IL-17 in skin [1]: just as in the MTX-treated group; loss of body weight [2]: not observed; arthritis index ([2]; maximal score 16): significantly decreased; relative paw volume (large paw volume) ([2]; plethysmometer): TIP3 (10 nmol/g)- and MTX-injected mice did not
DYDVCVCH [TIP3 w/o CPP]	did not affect the cell viability at ≤50 µM	did not have any modulatory effect on TNF-α secretion	neither peptide inhibited Iκ-Bα degradation	neither peptide inhibited Iκ-Bα degradation, phosphorylation of the p65 subunit of NF-κB (p-p65)	neither peptide inhibited Iκ-Bα degradation, phosphorylation of the p65 subunit of NF-κB (p-p65), or the expression of mitogen-activated protein kinase (MAPKs)	–
KKWKMRRNQFWIKIQR [CPP, reference compound]	did not affect the cell viability at ≤50 µM	did not have any modulatory effect on TNF-α secretion	neither peptide inhibited Iκ-Bα degradation	neither peptide inhibited Iκ-Bα degradation, phosphorylation of the p65 subunit of NF-κB (p-p65)	neither peptide inhibited Iκ-Bα degradation, phosphorylation of the p65 subunit of NF-κB (p-p65), or the expression of mitogen-activated protein kinase (MAPKs)	–
TIPLLS [TIP2]	–	–	–	–	–	inhibition of LPS-induced SEAP activity (NF-κB) [6]: TIP3, but not TIP2, hampered the LPS-induced SEAP activity; cell viability / cytotoxicity ([7]; 12·5 to 50 μM): did not show any significant cytotoxicity; cell viability / cytotoxicity ([7]; high concentration, 100 μM): slight cytotoxicity; TLR signalling inhibition [8]: TIP1, but not TIP2, abrogates multiple TLR signalling pathways
